# From ChEMBL document CHEMBL1148478, “Benzo[f]azino[2,1-a]phthalazinium cations: novel DNA intercalating chromophores with antiproliferative activity” (2004)
# Calls of active or inactive are those of the source. The calls are words filed in the database; no cut-off is given here.
# Tests used:
# [1] = tested on: IGROV-1; assay: In vitro antiproliferative activity against human IGROV ovarian cell line; type: functional
# How it was run: (§1)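 SRB colorimetric growth assay. Cells seeded at 5×10^3 per well in RPMI and left to attach in drug-free medium for 18 h. Compounds were then added in DMSO/H2O 3:7 and exposed for 72 h. Cells were fixed with cold 50% TCA for 60 min at 4 °C and stained with 0.4% SRB for 10 min. Bound dye was solubilized in Tris and OD read at 490 nm. GI50 was derived from control, test and time-zero OD. Triplicate; values above 10 μM were scored NS.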
# [2] = tested on: IGROV-1; assay: In vitro antiproliferative activity against human IGROV-ET ovarian cell line; NS = Not significant; type: functional, cell-based; how it was run: as §1
# [3] = tested on: SK-MEL-28; assay: In vitro antiproliferative activity against human MEL-28 melanoma cell line; NS = Not significant; type: functional, cell-based; how it was run: as §1
# [4] = tested on: K562; assay: In vitro antiproliferative activity against human K-562 cell line; type: functional; how it was run: as §1
# [5] = tested on: HeLa; assay: In vitro antiproliferative activity against human HeLa cervix cell line; NS = Not significant; type: functional, cell-based; how it was run: as §1
# [6] = tested on: PANC-1; assay: In vitro antiproliferative activity against human PANC-1 pancreas cell line; NS = Not significant; type: functional, cell-based; how it was run: as §1
# [7] = tested on: HeLa; assay: In vitro antiproliferative activity against human HeLa-APL cervix cell line; NS = Not significant; type: functional, cell-based; how it was run: as §1
# [8] = tested on: A549; assay: In vitro antiproliferative activity against human A-549 NSCL cell line; NS = Not significant; type: functional, cell-based; how it was run: as §1
# [9] = tested on: LoVo; assay: In vitro antiproliferative activity against human LOVO colon cell line; NS = Not significant; type: functional, cell-based; how it was run: as §1
# [10] = tested on: DU-145; assay: In vitro antiproliferative activity against human DU-145 prostate cell line; NS = Not significant; type: functional, cell-based; how it was run: as §1
# [11] = tested on: LNCaP; assay: In vitro antiproliferative activity against human LN-caP prostate cell line; type: functional; how it was run: as §1
# [12] = tested on: LoVo; assay: In vitro antiproliferative activity against human LOVO-DOX colon cell line; NS = Not significant; type: functional, cell-based; how it was run: as §1
# [13] = tested on: SK-BR-3; assay: In vitro antiproliferative activity against human SK-BR-3 breast cell line; type: functional; how it was run: as §1
# [14] = tested on: HT-29; assay: In vitro antiproliferative activity against human HT-29 colon cell line; NS = Not significant; type: functional, cell-based; how it was run: as §1
# [15] = tested on: HeLa; assay: In vitro antiproliferative activity against human HeLa-APL cervix cell line; type: functional; how it was run: as §1
# [16] = tested on: PANC-1; assay: In vitro antiproliferative activity against human PANC-1 pancreas cell line; type: functional; how it was run: as §1
# [17] = tested on: HT-29; assay: In vitro antiproliferative activity against human HT-29 colon cell line; type: functional; how it was run: as §1
# [18] = tested on: DU-145; assay: In vitro antiproliferative activity against human DU-145 prostate cell line; type: functional; how it was run: as §1
# [19] = tested on: A549; assay: In vitro antiproliferative activity against human A-549 NSCL cell line; type: functional; how it was run: as §1
# [20] = tested on: IGROV-1; assay: In vitro antiproliferative activity against human IGROV-ET ovarian cell line; type: functional; how it was run: as §1
# [21] = tested on: SK-MEL-28; assay: In vitro antiproliferative activity against human MEL-28 melanoma cell line; type: functional; how it was run: as §1
# [22] = tested on: HeLa; assay: In vitro antiproliferative activity against human HeLa cervix cell line; type: functional; how it was run: as §1
# [23] = tested on: LoVo; assay: In vitro antiproliferative activity against human LOVO colon cell line; type: functional; how it was run: as §1
# [24] = tested on: K562; assay: In vitro antiproliferative activity against human K-562 cell line; NS = Not significant; type: functional, cell-based; how it was run: as §1
# [25] = tested on: LoVo; assay: In vitro antiproliferative activity against human LOVO-DOX colon cell line; type: functional; how it was run: as §1
GI50 [4] [µM],GI50 [7],GI50 [11] [µM],GI50 [12],GI50 [13] [µM],GI50 [15] [µM],GI50 [16] [µM],GI50 [17] [µM],GI50 [18] [µM],GI50 [19] [µM],GI50 [21] [µM],GI50 [22] [µM],GI50 [23] [µM],GI50 [25] [µM],Structure (SMILES),GI50 [1] [µM],GI50 [2],GI50 [20] [µM],also measured
7.6,inactive,5.2,inactive,9.7,,,,,,,,,,c1ccc(-c2n[n+]3ccccc3c3ccc4ccccc4c23)cc1,0.1,inactive,,GI50 [3]: inactive; GI50 [5]: inactive; GI50 [6]: inactive; GI50 [8]: inactive; GI50 [9]: inactive; GI50 [10]: inactive; GI50 [14]: inactive
0.1,,0.07,inactive,0.5,0.6,0.4,0.2,0.5,0.5,0.4,0.3,0.3,,CCOc1ccc(-c2n[n+]3c4ccc(C)cc4ccc3c3ccc4ccccc4c23)cc1,0.4,,1.7,
,inactive,4,inactive,4.6,,,,,,8.4,,,,Cc1cc[n+]2nc(-c3ccccc3)c3c4ccccc4ccc3c2c1,6.5,inactive,,GI50 [24]: inactive; GI50 [5]: inactive; GI50 [6]: inactive; GI50 [8]: inactive; GI50 [9]: inactive; GI50 [10]: inactive; GI50 [14]: inactive
0.6,,0.4,,0.5,1.4,1,0.6,1.8,0.8,1.2,1.3,1,7,CCOc1ccc(-c2n[n+]3c(C)cccc3c3ccc4ccccc4c23)cc1,2.4,,4.5,
0.03,,0.02,,1.1,0.01,3.5,3.1,0.02,0.07,3.1,0.01,0.01,2.4,COc1cccc2c1C(=O)c1c(O)c3c(c(O)c1C2=O)C[C@@](O)(C(=O)CO)C[C@@H]3O[C@H]1C[C@H](N)[C@H](O)[C@H](C)O1 [DOXORUBICIN],4.4,,2.4,
6.7,,2.6,inactive,3.9,7.4,4.9,5.4,5.8,6,5.3,4.6,6.3,,CCOc1ccc(-c2n[n+]3c4ccccc4ccc3c3ccc4ccccc4c23)cc1,2.6,inactive,,
0.2,inactive,0.2,,0.5,,0.7,0.4,0.5,0.6,0.5,0.5,0.4,3.6,Cc1ccc2c(ccc3c4ccc5ccccc5c4c(-c4ccccc4)n[n+]23)c1,0.5,,1.8,
1.5,,0.4,,0.5,4.1,3.4,1.2,3.1,4.2,2.5,3.8,3,5.4,Cc1cccc2c3ccc4ccccc4c3c(-c3ccccc3)n[n+]12,1.7,,2.9,
0.4,,0.3,,0.5,0.1,1.3,0.4,1,0.8,1,0.7,0.6,3.5,c1ccc(-c2n[n+]3c4ccccc4ccc3c3ccc4ccccc4c23)cc1,0.5,,2,
1.2,,0.5,,1.2,5,2.1,1.1,4.8,3,2.6,3.1,2.9,8,CCOc1ccc(-c2n[n+]3ccccc3c3ccc4ccccc4c23)cc1,3.8,,8.6,
